# Reference: ChEMBL document CHEMBL4308848, “Molecular Basis for the N-Terminal Bromodomain-and-Extra-Terminal-Family Selectivity of a Dual Kinase-Bromodomain Inhibitor” (J Med Chem, 2018)
# Calls of active or inactive are those of the source. The calls are words filed in the database; no cut-off is given here.
# Tests used:
# A549 [1] = assay: Cytotoxicity against human A549 cells assessed as reduction in cell viability at 10 to 25 uM after 8 hrs by Alamar blue assay; type: cell-based; conditions: a549, 8 h
# How it was run: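 Viability of A549-NF-κB-luc cells was measured by Alamar Blue colorimetric staining, run in parallel with the luciferase reporter. Cells were dosed with serial compound dilutions at 0.5% final DMSO, TNF-α (15 ng/mL) was added 30 min after dosing, and the read was at 8 h.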
# [2] = biological target: T1, Bromodomain-containing protein 4 (Homo sapiens, UniProt O60885); assay: Inhibition of BRD4 bromodomain 1 in human A549 cells assessed as reduction in TNFalpha-induced NFkappaB transcription at 1 to 25 uM after 8 hrs by bright-glo luciferase reporter gene assay relative to control; type: cell-based
# How it was run: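 A549-NF-κB-luc cells (DMEM, 10% FBS, hygromycin) were dosed with serial compound dilutions at 0.5% final DMSO. TNF-α (15 ng/mL final) was added 30 min after dosing. Bright-Glo luciferase luminescence was read 8 h later. Activity is expressed as percent NF-κB activity, as means ± SEM of three biological experiments, each with three technical replicates.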
# [3] = biological target: T2, Bromodomain-containing protein 3 (Homo sapiens, UniProt Q15059); assay: Inhibition of BRD3 N-terminal bromodomain 1 (unknown origin) expressed in Escherichia coli Bl21(DE3) by alpha-screen assay
# T2 sequence (Q15059 whole entry): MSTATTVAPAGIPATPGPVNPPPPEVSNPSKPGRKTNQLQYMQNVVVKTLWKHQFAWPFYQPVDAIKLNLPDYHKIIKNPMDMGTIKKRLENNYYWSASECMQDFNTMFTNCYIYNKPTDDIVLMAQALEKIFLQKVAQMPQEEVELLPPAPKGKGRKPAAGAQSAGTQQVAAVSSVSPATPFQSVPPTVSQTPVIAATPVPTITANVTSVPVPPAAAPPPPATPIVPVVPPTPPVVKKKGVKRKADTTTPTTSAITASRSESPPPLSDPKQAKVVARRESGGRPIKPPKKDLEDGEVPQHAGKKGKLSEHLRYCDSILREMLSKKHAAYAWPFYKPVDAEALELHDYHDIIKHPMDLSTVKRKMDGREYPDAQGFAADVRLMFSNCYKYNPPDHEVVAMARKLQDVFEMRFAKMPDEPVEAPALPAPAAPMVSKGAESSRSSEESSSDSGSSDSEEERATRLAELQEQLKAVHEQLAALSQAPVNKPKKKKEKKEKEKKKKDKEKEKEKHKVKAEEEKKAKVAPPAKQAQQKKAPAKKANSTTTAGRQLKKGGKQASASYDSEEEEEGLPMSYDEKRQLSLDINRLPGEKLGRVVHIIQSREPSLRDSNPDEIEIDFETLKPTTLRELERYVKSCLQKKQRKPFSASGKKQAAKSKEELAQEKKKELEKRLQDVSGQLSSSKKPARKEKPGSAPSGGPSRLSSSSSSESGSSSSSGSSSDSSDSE
# [4] = biological target: T3, Bromodomain testis-specific protein (Homo sapiens, UniProt Q58F21); assay: Inhibition of BRDT N-terminal bromodomain 1 (unknown origin) expressed in Escherichia coli Bl21(DE3) by alpha-screen assay
# [5] = biological target: T2, Bromodomain-containing protein 3; assay: Inhibition of BRD3 C-terminal bromodomain 2 (unknown origin) expressed in Escherichia coli Bl21(DE3) by alpha-screen assay
# [6] = biological target: T1, Bromodomain-containing protein 4; assay: Inhibition of BRD4 N-terminal bromodomain 1 (unknown origin) expressed in Escherichia coli Bl21(DE3) by alpha-screen assay
# [7] = biological target: T4, Bromodomain-containing protein 2 (Homo sapiens, UniProt P25440); assay: Inhibition of BRD2 N-terminal bromodomain 1 (unknown origin) expressed in Escherichia coli Bl21(DE3) by alpha-screen assay
# T4 sequence (P25440 whole entry): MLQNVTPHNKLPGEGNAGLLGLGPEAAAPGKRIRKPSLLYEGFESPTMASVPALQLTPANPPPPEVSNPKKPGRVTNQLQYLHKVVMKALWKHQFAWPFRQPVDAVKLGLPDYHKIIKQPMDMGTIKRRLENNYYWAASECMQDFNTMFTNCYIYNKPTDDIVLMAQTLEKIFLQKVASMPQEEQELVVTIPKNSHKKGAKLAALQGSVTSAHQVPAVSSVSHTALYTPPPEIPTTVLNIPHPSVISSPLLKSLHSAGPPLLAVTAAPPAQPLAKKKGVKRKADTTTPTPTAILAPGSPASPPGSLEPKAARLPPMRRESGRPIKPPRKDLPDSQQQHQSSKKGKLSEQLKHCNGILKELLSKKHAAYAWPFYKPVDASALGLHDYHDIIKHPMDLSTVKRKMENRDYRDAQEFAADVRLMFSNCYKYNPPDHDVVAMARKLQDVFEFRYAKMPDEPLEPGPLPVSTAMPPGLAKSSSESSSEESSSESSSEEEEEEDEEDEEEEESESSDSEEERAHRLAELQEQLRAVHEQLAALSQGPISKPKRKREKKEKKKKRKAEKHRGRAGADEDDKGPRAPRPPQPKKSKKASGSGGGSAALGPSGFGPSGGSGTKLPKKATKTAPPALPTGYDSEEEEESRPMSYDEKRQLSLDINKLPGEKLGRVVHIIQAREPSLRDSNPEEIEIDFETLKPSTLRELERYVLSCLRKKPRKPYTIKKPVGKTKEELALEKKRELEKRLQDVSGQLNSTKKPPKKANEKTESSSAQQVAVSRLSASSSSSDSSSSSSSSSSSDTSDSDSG
# [8] = biological target: T4, Bromodomain-containing protein 2; assay: Inhibition of BRD2 C-terminal bromodomain 2 (unknown origin) expressed in Escherichia coli Bl21(DE3) by alpha-screen assay
# [9] = biological target: T1, Bromodomain-containing protein 4; assay: Inhibition of BRD4 C-terminal bromodomain 2 (unknown origin) expressed in Escherichia coli Bl21(DE3) by alpha-screen assay
# [10] = biological target: T4, Bromodomain-containing protein 2; assay: Inhibition of human 6x-His-tagged BRD2 bromodomain 2 expressed in Escherichia coli
# [11] = biological target: T2, Bromodomain-containing protein 3; assay: Inhibition of human 6x-His-tagged BRD3 bromodomain 2 expressed in Escherichia coli
# [12] = biological target: T1, Bromodomain-containing protein 4; conditions: A549, 1 uM
# [13] = biological target: T1, Bromodomain-containing protein 4; conditions: A549, 10 uM
# [14] = biological target: T1, Bromodomain-containing protein 4; assay: Displacement of BI-BODIPY from BRD4 C-terminal bromodomain 2 (unknown origin) expressed in Escherichia coli Bl21(DE3) by fluorescence polarization assay
# How it was run: (§1)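 Fluorescence anisotropy in 50 mM HEPES, 100 mM NaCl, 4 mM CHAPS pH 7.4, with 15 nM BI-BODIPY tracer and bromodomain set at 80% tracer bound. […] Percent bound was determined where displacement was incomplete.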
# [15] = biological target: T3, Bromodomain testis-specific protein; assay: Displacement of BI-BODIPY from BRDT C-terminal bromodomain 2 (unknown origin) expressed in Escherichia coli Bl21(DE3) by fluorescence polarization assay; how it was run: as §1
# [16] = biological target: T3, Bromodomain testis-specific protein
# [17] = biological target: T3, Bromodomain testis-specific protein; remark: listed apart in the source
# [18] = biological target: T1, Bromodomain-containing protein 4; assay: Binding affinity to BRD4 bromodomain 1 (unknown origin) expressed in Escherichia coli Bl21(DE3) by isothermal-titration calorimetry
# [19] = biological target: T1, Bromodomain-containing protein 4
# [20] = biological target: T1, Bromodomain-containing protein 4; assay: Inhibition of BRD4 bromodomain 1 in human MM1S cells assessed as reduction in c-myc levels at 0.1 to 30 uM by Western blot analysis; type: cell-based
# How it was run: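 MM.1S cells in RPMI-1640/10% FBS were seeded at 10^6 per well and exposed for 6 h to 0.1–30 μM compound. Lysates were run on 12.5% SDS-PAGE and blotted for c-Myc, with GAPDH as loading control. Detection by HRP secondary and ECL on X-ray film.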
# [21] = biological target: Mitogen-activated protein kinase 14 (Homo sapiens) (UniProt Q16539); assay: Inhibition of p38alpha in human MM1S cells assessed as reduction in MSK1 phosphorylation at T581 at 0.1 to 30 uM by Western blot analysis; type: cell-based
# Sequence of Mitogen-activated protein kinase 14 (Homo sapiens) (Q16539 whole entry): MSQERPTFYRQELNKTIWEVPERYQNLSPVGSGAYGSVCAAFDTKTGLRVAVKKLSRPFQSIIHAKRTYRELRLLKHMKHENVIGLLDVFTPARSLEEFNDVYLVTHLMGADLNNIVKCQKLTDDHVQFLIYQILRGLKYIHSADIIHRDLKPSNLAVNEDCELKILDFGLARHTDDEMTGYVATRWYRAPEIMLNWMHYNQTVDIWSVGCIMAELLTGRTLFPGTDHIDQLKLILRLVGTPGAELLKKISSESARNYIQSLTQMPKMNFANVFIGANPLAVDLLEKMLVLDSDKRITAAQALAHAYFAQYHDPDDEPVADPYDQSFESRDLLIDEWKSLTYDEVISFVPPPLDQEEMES
# A549 [22] = assay: Cytotoxicity against human A549 cells assessed as reduction in cell viability at 0.5 to 50 uM after 8 hrs by Alamar blue assay; type: cell-based; conditions: a549, 8 h
# How it was run: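 A549-NF-κB-luc cells in DMEM/10% FBS with hygromycin were dosed with serially diluted compound at 0.5% final DMSO. TNF-α (15 ng/mL final) was added 30 min after dosing, and viability was read by Alamar Blue in parallel with the 8 h luciferase read. Three biological × three technical replicates.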
# [23] = biological target: T3, Bromodomain testis-specific protein; assay: Binding affinity to human BRDT bromodomain 1 (unknown origin) expressed in Escherichia coli Bl21(DE3) at 12.5 to 100 uM by protein-observed fluorine NMR method
# How it was run: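 5-Fluorotryptophan-labeled bromodomain expressed in E. coli Bl21(DE3)+pRARE in defined medium with 5-fluoroindole, induced with 1 mM IPTG at 20 °C, Ni-purified. 19F NMR with 40−50 μM protein in 50 mM TRIS, 100 mM NaCl, 5% D2O pH 7.4, 0.05% DMSO, across varying ligand concentrations. Referenced to trifluoroacetate; 0.7 s relaxation delay, 90° flip.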
# [24] = biological target: Histone acetyltransferase KAT2B (Homo sapiens) (UniProt Q92831); assay: Inhibition of human PCAF (715 to 831 residues) expressed in bacterial expression system at 10 uM relative to control
# [25] = biological target: SWI/SNF-related matrix-associated actin-dependent regulator of chromatin subfamily A member 2 (Homo sapiens) (UniProt P51531); assay: Inhibition of human SMARCA2 (1377 to 1486 residues) (unknown origin) expressed in bacterial expression system at 10 uM relative to control
# [26] = biological target: Histone acetyltransferase p300 (Homo sapiens) (UniProt Q09472); assay: Inhibition of human P300 (1040 to 1161 residues) expressed in bacterial expression system at 10 uM relative to control
# Sequence of Histone acetyltransferase p300 (Homo sapiens) (Q09472 whole entry, the tested form may be a part): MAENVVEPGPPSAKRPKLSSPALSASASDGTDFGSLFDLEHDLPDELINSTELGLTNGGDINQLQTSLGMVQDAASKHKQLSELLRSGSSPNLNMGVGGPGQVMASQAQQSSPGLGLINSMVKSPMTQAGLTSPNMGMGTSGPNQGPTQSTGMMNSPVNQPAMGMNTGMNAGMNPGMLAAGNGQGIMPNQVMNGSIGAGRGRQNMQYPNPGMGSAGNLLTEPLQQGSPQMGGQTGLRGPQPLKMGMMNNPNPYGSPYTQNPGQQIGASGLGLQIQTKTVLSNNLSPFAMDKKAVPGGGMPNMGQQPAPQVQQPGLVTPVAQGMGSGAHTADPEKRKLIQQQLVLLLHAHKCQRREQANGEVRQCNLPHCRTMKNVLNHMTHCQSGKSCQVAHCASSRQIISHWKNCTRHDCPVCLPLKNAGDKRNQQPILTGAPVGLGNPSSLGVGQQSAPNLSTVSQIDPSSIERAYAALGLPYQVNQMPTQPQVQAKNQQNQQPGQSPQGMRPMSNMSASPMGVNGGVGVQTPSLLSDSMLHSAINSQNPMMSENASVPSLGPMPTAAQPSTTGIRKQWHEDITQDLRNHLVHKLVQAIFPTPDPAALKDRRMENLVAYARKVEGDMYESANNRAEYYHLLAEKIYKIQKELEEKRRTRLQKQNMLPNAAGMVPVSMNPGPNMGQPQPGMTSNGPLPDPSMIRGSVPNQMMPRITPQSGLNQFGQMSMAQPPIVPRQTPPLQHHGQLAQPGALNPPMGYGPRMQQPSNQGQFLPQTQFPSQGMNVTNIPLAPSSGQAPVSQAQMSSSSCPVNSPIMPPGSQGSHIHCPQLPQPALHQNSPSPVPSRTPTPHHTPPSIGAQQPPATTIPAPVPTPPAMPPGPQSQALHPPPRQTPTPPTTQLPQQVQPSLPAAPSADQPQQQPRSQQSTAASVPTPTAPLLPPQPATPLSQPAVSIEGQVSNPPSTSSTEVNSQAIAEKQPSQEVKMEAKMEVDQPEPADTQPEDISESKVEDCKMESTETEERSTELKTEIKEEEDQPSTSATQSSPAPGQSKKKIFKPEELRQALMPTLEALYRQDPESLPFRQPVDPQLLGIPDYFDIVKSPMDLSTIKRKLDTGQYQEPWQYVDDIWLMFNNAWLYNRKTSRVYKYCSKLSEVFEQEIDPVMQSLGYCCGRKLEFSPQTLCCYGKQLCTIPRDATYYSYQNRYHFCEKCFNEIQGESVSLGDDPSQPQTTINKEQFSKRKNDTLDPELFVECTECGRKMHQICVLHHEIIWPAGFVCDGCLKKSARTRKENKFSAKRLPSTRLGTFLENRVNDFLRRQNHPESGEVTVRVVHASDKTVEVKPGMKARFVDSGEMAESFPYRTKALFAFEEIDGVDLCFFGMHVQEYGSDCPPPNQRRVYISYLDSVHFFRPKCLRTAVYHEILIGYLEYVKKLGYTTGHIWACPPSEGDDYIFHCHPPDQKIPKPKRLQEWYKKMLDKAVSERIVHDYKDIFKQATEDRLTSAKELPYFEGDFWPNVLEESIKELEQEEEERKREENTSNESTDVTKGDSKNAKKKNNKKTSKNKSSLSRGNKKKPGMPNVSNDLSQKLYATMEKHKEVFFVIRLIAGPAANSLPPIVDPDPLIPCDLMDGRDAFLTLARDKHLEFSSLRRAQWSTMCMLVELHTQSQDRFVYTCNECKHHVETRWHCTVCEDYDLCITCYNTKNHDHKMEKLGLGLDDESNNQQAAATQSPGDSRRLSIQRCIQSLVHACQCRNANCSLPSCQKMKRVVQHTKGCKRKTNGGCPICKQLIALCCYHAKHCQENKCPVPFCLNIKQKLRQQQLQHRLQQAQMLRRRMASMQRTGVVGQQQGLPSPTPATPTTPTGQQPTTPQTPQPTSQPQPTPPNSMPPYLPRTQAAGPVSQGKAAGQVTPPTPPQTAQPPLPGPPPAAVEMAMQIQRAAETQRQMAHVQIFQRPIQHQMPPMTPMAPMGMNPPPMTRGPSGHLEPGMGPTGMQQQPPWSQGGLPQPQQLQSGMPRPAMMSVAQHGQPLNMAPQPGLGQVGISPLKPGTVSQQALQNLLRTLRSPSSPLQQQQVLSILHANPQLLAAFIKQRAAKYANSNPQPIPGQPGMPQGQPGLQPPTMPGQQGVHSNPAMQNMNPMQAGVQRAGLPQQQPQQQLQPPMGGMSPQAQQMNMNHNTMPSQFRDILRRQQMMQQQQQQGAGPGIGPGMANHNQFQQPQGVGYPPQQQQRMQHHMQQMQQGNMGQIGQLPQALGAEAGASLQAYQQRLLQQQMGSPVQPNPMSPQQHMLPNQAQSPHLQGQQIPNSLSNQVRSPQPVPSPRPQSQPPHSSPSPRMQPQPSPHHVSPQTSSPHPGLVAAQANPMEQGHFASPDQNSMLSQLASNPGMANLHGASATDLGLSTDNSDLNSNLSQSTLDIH
# [27] = biological target: T3, Bromodomain testis-specific protein; assay: Inhibition of human BRDT bromodomain 1 expressed in HEK293 cells at 10 uM relative to control; type: cell-based
# [28] = biological target: SWI/SNF-related matrix-associated actin-dependent regulator of chromatin subfamily A member 4 (Homo sapiens) (UniProt P51532); assay: Inhibition of human SMARCA4 expressed in HEK293 cells at 10 uM relative to control; type: cell-based
# [29] = biological target: Mitogen-activated protein kinase 14 (Homo sapiens) (UniProt Q16539); assay: Inhibition of p38alpha in human MM1S cells assessed as reduction in MSK1 phosphorylation at T581 up to 10 uM by Western blot analysis; type: cell-based
structure (smiles),measurement,setting,value
NC(=O)c1ccc(N(C(N)=O)c2c(F)cccc2F)nc1-c1ccc(F)cc1F [VX-702],Activity,A549 [1],Non-Toxic
same,inhibition,[2],inactive
Cc1cc(C)cc(Nc2nccc(-c3c(-c4ccc(F)cc4)nnn3C3CCNCC3)n2)c1,IC50,[3],51 µM
same,IC50,[4],36 µM
same,IC50,[5],110 µM
same,IC50,[6],27 µM
same,IC50,[7],43 µM
same,IC50,[8],30 µM
same,IC50,[9],75 µM
CC(=O)NCCCCn1c2c(c3ccccc31)C(=O)NCC2,Kd,[10],> 75 µM
same,Kd,[11],> 75 µM
C[S+]([O-])c1ccc(-c2nc(-c3ccncc3)c(-c3ccc(F)cc3)[nH]2)cc1 (configuration not stated) [SB-203580],Activity,A549 [1],Non-Toxic
COc1cc(OC)c2c(=O)[nH]c(-c3cc(C)c(OCCO)c(C)c3)nc2c1,inhibition,[12],40%
same,inhibition,[13],25%
same,inhibition,[14],Active
CC[C@@H]1C(=O)N(C)c2cnc(Nc3ccc(C(=O)NC4CCN(C)CC4)cc3OC)nc2N1C1CCCC1,inhibition,[15],Active
Fc1ccc(-c2ncn(C3CCNCC3)c2-c2ccnc(Oc3cc(F)cc(F)c3)n2)cc1,IC50,[16],> 250 µM
same,IC50,[17],> 250 µM
Cc1ccc(Nc2nccc(-c3c(-c4ccc(F)cc4)ncn3C3CCNCC3)n2)cc1C,IC50,[16],4.7 µM
same,Kd,[18],1.8 µM
same,inhibition,[15],inactive
same,IC50,[19],> 250 µM
same,inhibition,[20],Active
same,inhibition,[14],inactive
same,IC50,[17],> 250 µM
same,inhibition,[21],Active
same,Activity,A549 [22],Non-Toxic
Cc1cc(C)cc(Nc2nccc(-c3c(-c4ccc(F)cc4)ncn3C3CCNCC3)n2)c1,IC50,[16],3.5 µM
same,Activity,[23],Active
same,inhibition,[15],inactive
same,inhibition,[24],40 to 50%
same,IC50,[3],11.2 µM
same,IC50,[4],5.3 µM
same,IC50,[5],> 100 µM
same,inhibition,[25],40 to 50%
same,inhibition,[26],40 to 50%
same,IC50,[17],> 250 µM
same,inhibition,[27],50%
same,IC50,[7],29 µM
same,IC50,[8],67 µM
same,inhibition,[28],40 to 50%
same,Activity,A549 [22],Non-Toxic
Cc1sc2c(c1C)C(c1ccc(Cl)cc1)=N[C@@H](CC(=O)OC(C)(C)C)c1nnc(C)n1-2,inhibition,[29],inactive
Cc1cc(C)cc(Nc2nccc(-c3c(C)nnn3C3CCNCC3)n2)c1,IC50,[3],0.77 µM
same,IC50,[4],1.6 µM
same,IC50,[5],2.4 µM
same,IC50,[6],1.3 µM
same,IC50,[7],1.8 µM
same,IC50,[8],12 µM
same,IC50,[9],0.56 µM
Cc1cc(C)cc(Nc2nccc(-c3c(CO)nnn3C3CCNCC3)n2)c1,IC50,[3],200 µM
same,IC50,[4],110 µM
same,IC50,[5],310 µM
same,IC50,[7],> 250 µM
same,IC50,[8],260 µM
same,IC50,[9],102 µM
C[S+]([O-])c1ccc(-c2nc(-c3ccc(F)cc3)c(-c3ccncc3)[nH]2)cc1 (configuration not stated),inhibition,[2],inactive
